This is a sample that favours compounds with a hit; in the whole collection about 2.5% have one here.
TAG inh: inhibitors of triacylglycerol accumulation. H9c2 cells, Nile Red lipid (TAG) fluorescence; cells loaded with 200 µM oleic acid. inhibition, % at 12.5 µM. 230,000 compounds, 0.66% hits. AID 651582;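 active = pattern-corrected inhibition of lipid staining of at least 50% with the nuclear-stain viability signal not falling by more than 50%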;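 note: 0% = DMSO wells and 100% = triacsin C control wells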
SR-BI HDL uptake: mouse SR-BI HDL lipid transfer inhibition; Q61009; ldlA[mSR-BI] CHO cells, DiI-HDL uptake fluorescence, 3 h; inhibition, % at 12.5 µM; 320,000 compounds, 0.96% hits; AID 488896;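 active = mean replicate inhibition of at least 70% and a set share of replicates each scoring 70 or more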;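 note: 0% = median of neutral control wells and 100% = median of positive control wells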
Target sequence (Q61009 whole entry, looked up): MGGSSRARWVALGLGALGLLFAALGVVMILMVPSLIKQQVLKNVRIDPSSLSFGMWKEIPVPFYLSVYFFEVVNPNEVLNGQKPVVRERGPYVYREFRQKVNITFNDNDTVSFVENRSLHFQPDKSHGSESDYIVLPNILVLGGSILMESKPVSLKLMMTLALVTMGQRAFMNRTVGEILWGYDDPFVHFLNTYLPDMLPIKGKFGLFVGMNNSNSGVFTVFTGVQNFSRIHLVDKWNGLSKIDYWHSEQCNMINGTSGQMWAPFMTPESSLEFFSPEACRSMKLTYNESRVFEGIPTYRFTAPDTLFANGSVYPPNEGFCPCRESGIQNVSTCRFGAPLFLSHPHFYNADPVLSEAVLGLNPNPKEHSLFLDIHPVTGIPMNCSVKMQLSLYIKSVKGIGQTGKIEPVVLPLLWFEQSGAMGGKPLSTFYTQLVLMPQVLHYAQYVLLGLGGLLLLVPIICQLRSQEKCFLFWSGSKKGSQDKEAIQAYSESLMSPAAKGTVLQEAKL
SR-BI uptake up: SR-BI HDL lipid transfer activation. CHO ldlA[mSR-BI] cells, DiI-HDL uptake fluorescence, 3 h; 100 = double the neutral-control signal. activation, % at 12.5 µM. 320,000 compounds, 0.096% hits;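 active = mean replicate activation of at least 60% and every replicate at or above 60%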;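 note: 0% = median plate neutral-control signal and 100% = twice that signal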
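System: LDL receptor-deficient CHO ldlA cells overexpressing murine SR-BI | Timing: 3 h uptake period with compound, 37 °C | Medium: HEPES-buffered (25 mM, pH 7.4) F12 plus 0.5% BSA | Dosing: Single-point compound dose | Signal: Bottom-read fluorescence, 550/595 nm | Read-out: Retained DiI signal reflecting DiI-HDL uptake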
SMARCA2 act: activators of SMARCA2 function. 370,000 compounds, 1% hits. activation, % at 9.1 µM. MG213 cells, MMTV-luciferase reporter, dexamethasone, overnight. AID 652017; in the data active = activation above about 7.8%;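 note: 0% = vehicle wells and 100% = reference activator wells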
Vif inh: inhibitors of HIV Vif | 340,000 compounds, 0.35% hits | HEK293T cells, Vif self-association by quenched fluorescence, imaging, 24 h | inhibition, % at 7.49 µM; in the data active = inhibition above about 50%, passing the limit was not always enough
SMARCA2 conf: confirmation of SMARCA2 (BRM) function activators | shares compounds with SMARCA2 act | MG213 cells, MMTV-luciferase with dexamethasone, luminescence, overnight; MG213 cells expressing E1A, Rb sequestered; DMSO wells 0%, reference activator 100% | 3,500 compounds, 30% hits | activation, % at 9.1 µM;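 active = activation above its plate's cutoff, the mean activation of tested wells plus 3 SD, cut at about 7.9% in these data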
VP16 Luc act: GAL4-VP16 reporter activation counter-screen | AID 686939 | 3,500 compounds, 41% hits | activation, % at 9.1 µM | shares compounds with SMARCA2 act | HEK293 GAL4-VP16 pG5luc reporter, luciferase luminescence; scaled: DMSO wells 0%, SAHA wells 100%;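 active = activation above the solvent-only control well mean plus 3 SD, averaged across control plates, cut at about 5.2% in these data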
Active calls of the source: *; nt = not tested or not shown.

SMILES | TAG inh | SR-BI HDL uptake | SR-BI uptake up | SMARCA2 act | Vif inh | SMARCA2 conf | VP16 Luc act
Cc1cccc(NC(=O)c2ccc(NCC3CCCO3)c([N+](=O)[O-])c2)c1 (stereo not given) | nt | 63 | -63 | 8.1* | nt | 1 | 3
COc1ccc(-c2noc(-c3ccc4c(c3)OCO4)n2)cc1 | 8 | -22 | 22 | 14* | -4 | 15* | 9.3*
Cc1nc(N)sc1-c1csc(Nc2ncccn2)n1 | 0 | -17 | 17 | 56* | 0 | 106* | 13*
CCCC(=O)N1CCC[C@]2(CC[C@@H](CCC(=O)OCC)O2)C1 | nt | nt | nt | -2 | nt | nt | nt
COCCCN1C(=O)[C@H](CC(=O)NCc2ccc(C)o2)[C@]2(C(=O)OC)CCCCC=C12 | nt | nt | nt | -1 | nt | nt | nt
COC(=O)C1=C(C)N(Cc2ccccc2C(F)(F)F)C(=NCc2ccc(C(F)(F)F)cc2)NC1c1cccc(F)c1 (stereo not given) | nt | nt | nt | -3 | nt | nt | nt
Cc1ccc(C(=O)CC2(O)C(=O)N(Cc3ccccc3)c3ccccc32)o1 (stereo not given) | 5 | -8 | 8 | 0 | -4 | nt | nt
COc1ccccc1CNS(=O)(=O)c1ccc(F)cc1Br | nt | nt | nt | 2 | nt | nt | nt
Cc1ccc(C(=O)N2[C@@H]3CN(C)C(=O)[C@@]2(Cc2ccccc2)[C@H]2C(=O)N(C)C(=O)[C@@H]32)cc1 | -5 | 4 | -4 | 2 | -5 | nt | nt
CCCC[C@H](C(=O)N(C)c1cccc(OC)c1)[C@@H](O)c1ccc(C(C)=O)cc1 | nt | nt | nt | -2 | nt | nt | nt
C[C@H](O)[C@@H]1CN2CCc3ccc(-c4ccc5c(c4)OCO5)cc3[C@@H]2C[C@@H]1N(C)C(=O)c1ccco1 | nt | nt | nt | -5 | nt | nt | nt
O=C(Nc1nc(-c2cc3ccccc3oc2=O)cs1)c1ccco1 | 5 | -17 | 17 | 17* | nt | -1 | 2
NC(=O)c1c(N)[nH]c(C(=O)c2ccccc2)c1-c1ccc2c(c1)OCO2 | nt | nt | nt | -1 | nt | nt | nt
CCOc1ccc2nc(SCC#N)c(C#N)cc2c1 | -5 | 43 | nt | 8.8* | 3 | 7.8* | 6.6*
C/C(=N\NC(=O)c1sccc1C)c1ccncc1 | 12 | 8 | -8 | 9.2* | 3 | 9.4* | 10*
CCCN(C(=O)C1CCCN(c2ncnc3c2nc2n3CCCCC2)C1)c1ccccc1C (stereo not given) | nt | nt | nt | 0 | nt | nt | nt
CCN(CC)CCNc1nc(SC)nc2sc3c(c12)CCN(C)C3 | nt | -11 | 11 | 9.2* | -2 | 8 | 0
CC1CCCN(c2cccc3c2S(=O)(=O)N(Cc2cccc(Cl)c2)[C@@H](C)[C@H](c2ccccc2)O3)C1 (stereo not given in full) | nt | nt | nt | -5 | nt | nt | nt
Cc1cc(S(=O)(=O)N2CCC3(CC2)OCCO3)c(C)cc1Cl | -28 | 1 | -1 | 12* | 13 | -3 | 1
O=C1OC(/C(=C\Nc2ccc(F)cc2F)[N+](=O)[O-])c2ccccc21 (stereo not given) | nt | -6 | 6 | 13* | -1 | 3 | 2
COc1ccc(N2C(=O)CSC23C(=O)Nc2ccccc23)cc1 (stereo not given) | -18 | 33 | -33 | 8.6* | -8 | -2 | 4
O=C(Cc1c[nH]c2ccccc12)N/N=C/c1ccccc1O | 19 | nt | nt | -6 | -3 | nt | nt
COc1ccc(OCCSc2nc(N)cc(N)n2)cc1 | -112 | -9 | 9 | 11* | -3 | 8.6* | 8.5*
O=C(Nc1ccc(N2CCCCC2)c(S(=O)(=O)Nc2ccccc2Cl)c1)c1cccnc1 | -7 | -17 | 17 | -5 | -8 | nt | nt
CCN(CC)CC(=O)Nc1ccc(-c2nc3cc(NC(=O)CN(CC)CC)ccc3o2)cc1 | 48 | nt | nt | 0 | 2 | nt | nt
SMILES | TAG inh | SR-BI HDL uptake | SR-BI uptake up | SMARCA2 act | Vif inh | SMARCA2 conf | VP16 Luc act
COc1cc2nc(Nc3ccc(C)c(Cl)c3)nc(N)c2cc1OC | nt | -2 | 2 | 9.5* | -25 | -7 | -1
O=C1CCC/C(=N/NC(=O)C2CCN(S(=O)(=O)c3cccs3)CC2)C1 | nt | -30 | 30 | 8.7* | -7 | 2 | 0
CCc1ccccc1N=Nc1c(N)[nH]n(-c2ccccc2)c1=O | nt | nt | nt | 10* | nt | 8.1* | 6.0*
Cc1nccc(-c2cc(-c3ccc(Cl)cc3Cl)no2)n1 | -14 | -1 | 1 | 16* | 5 | 14* | 3
Cc1cc(N2CCN(C(=O)c3ccco3)CC2)n2ncnc2n1 | -13 | -9 | 9 | 0 | 3 | nt | nt
COc1ccc(S(=O)(=O)N2CCCCCC2)c2ccccc12 | nt | nt | nt | -1 | nt | nt | nt
Cc1sc(NC(=O)CN2CCCC2)nc1-c1ccc2c(c1)CCN2C(=O)c1cccc(F)c1 | nt | 50 | -50 | 1 | -11 | nt | nt
COc1cccc(C(=O)/C=C/Nc2ccc(S(=O)(=O)Nc3onc(C)c3C)cc2)c1 | nt | 5 | -5 | 12* | 2 | -1 | 0
COc1cc(OC)cc(-c2c(-c3cccs3)c3cc(-c4ccc(SC)cc4)ccc3n2C)c1 | -74 | 20 | -20 | 1 | -6 | nt | nt
COc1ccc(-c2c(C(=O)c3ccccc3)[nH]c(N)c2C(=O)NCCc2c[nH]c3ccccc23)cc1 | nt | nt | nt | 0 | nt | nt | nt
O=C1Cn2nnc(-c3ccccc3)c2C2c3cc(Br)ccc3CCN12 (stereo not given) | nt | nt | nt | -1 | nt | nt | nt
OCCCN=c1cc(-c2ccccc2)oc2ccc(Cl)cc12 | 16 | 0 | 0 | 12* | 14 | 37* | 6.3*
O=C(O)Cn1cc(/C=C2/NC(=O)N(c3ccc(Cl)cc3)C2=O)c2ccccc21 | 7 | -17 | 17 | 1 | -5 | nt | nt
CC1(C(=O)OCC(=O)Nc2ccc3ccccc3c2)CC1(Cl)Cl (stereo not given) | 35 | 4 | -4 | 8.5* | -2 | 6 | 6.3*
O=C(N/N=C/C(Br)=C\c1ccccc1)c1n[nH]c2c1CCC2 | nt | 30 | -30 | 8.4* | 33 | 11* | 21*
Fc1ccccc1-c1nc(-c2ccc(Cl)cc2)no1 | 5 | -17 | 17 | 8.0* | 9 | 13* | 9.7*
CC(=O)N1CCN(c2ccc(NC(=O)c3cc4ccccc4o3)cc2)CC1 | nt | 19 | -19 | -3 | -4 | nt | nt
Oc1ccccc1C=NNC(=S)NC1CC2C=CC1C2 (stereo not given) | 24 | nt | nt | 2 | -5 | nt | nt
CCC1C(=O)n2nc(-c3ccccc3)cc2N=C1C (stereo not given) | nt | 3 | -3 | 10* | 4 | 12* | 9.2*
Cc1ccc(N(CC(=O)NCCc2ccccc2)C(=O)c2csnn2)cc1 | nt | -2 | 2 | -2 | -11 | nt | nt
Cc1ccc2nc(-c3ccc(F)cc3)c(Cc3cccc(Cl)c3)n2c1 | nt | nt | nt | 13* | 13 | 7 | 7.3*
Fc1ccc(C2CCNCC2COc2ccc3c(c2)OCO3)cc1 (stereo not given) | nt | -17 | 17 | -1 | -4 | nt | nt
Cc1ccc2nc(-c3cccc(Br)c3)c(Cc3ccsc3)n2c1 | nt | nt | nt | 9.5* | nt | 9.7* | 8.9*
CCCCN(C)CCn1c(=S)[nH]c2ccc(N3CCOCC3)cc2c1=O | nt | -13 | 13 | 9.7* | -5 | -1 | 2
O=C1Nc2c(ccc(Cl)c2Cl)C(=O)C1(F)c1ccccc1 (stereo not given) | 10 | -4 | 4 | 8.3* | 5 | -3 | 0
Cn1c(CCC(=O)O)nc2cc(S(=O)(=O)N3CCCCC3)ccc21 | -16 | -13 | 13 | 11* | 4 | 0 | 0

From PubChem BioAssay
